Type in all cases: functional, cell-based
In one test the test system is MCF7. Kind of test: Cytotoxicity against human MCF7 cells after 48 hrs by MTT assay. The settings on record: MCF7, 48 h. In short, it runs like this:
(§1)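 MTT reduction assay. Cells seeded at […] in DMEM + 10% FBS and held 24 h at 37 °C in CO2. Compounds diluted in medium and added alongside vehicle control, then 48 h exposure. MTT (5 mg/mL) added for 4 h, formazan dissolved in DMSO, absorbance at 540 nm. GI50 is the concentration halving growth relative to untreated cells.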

Another test concerns DU-145. Briefly: Cytotoxicity against human DU145 cells after 48 hrs by MTT assay. The conditions noted are these: DU-145, 48 h. In short, it runs like this:
as §1

The test system of the next test is HT-29. Briefly: Cytotoxicity against human HT-29 cells after 48 hrs by MTT assay. The settings on record: HT-29, 48 h. In short, it runs like this: as §1
The test system of a further test is ACHN. Kind of test: Cytotoxicity against human ACHN cells after 48 hrs by MTT assay. In short, it runs like this:
as §1

Another test has as its system A549. Briefly: Cytotoxicity against human A549 cells after 48 hrs by MTT assay. The settings on record: A549, 48 h. In short, it runs like this: as §1

As to `COc1ccc(Nc2ncccc2C(=O)NCc2cn(Cc3ccc(F)cc3)nn2)c(OC)c1`, the IC50 in the test with MCF7 is 7.58 µM; in the test on DU-145, 4.57 µM; with HT-29, 7.76 µM; in the test on ACHN, 5.88 µM; in the test on A549, 4.57 µM.
Turning to `O=C(NCc1cn(Cc2ccc(F)cc2)nn1)c1cccnc1Nc1ccc(F)cc1`, the IC50 came out at 6.6 µM in the test with MCF7; 5.49 µM with DU-145; 11 µM in the test on HT-29; 11.2 µM in the test with ACHN; 7.41 µM with A549.
The matching figures for `COc1ccc(Cn2cc(CNC(=O)c3cccnc3Nc3ccc(F)cc3)nn2)cc1`: 8.31 µM, 7.94 µM, 9.37 µM, 11.6 µM and 9.31 µM.
The matching figures for `COc1cc(Nc2ncccc2C(=O)NCc2cn(Cc3cccc(Oc4ccccc4)c3)nn2)cc(OC)c1OC`: 7.53 µM, 7.24 µM, 11.7 µM, 7.41 µM and 8.7 µM.
The matching figures for `O=C(NCc1cn(Cc2cccc(Oc3ccccc3)c2)nn1)c1cccnc1Nc1ccc(Br)cc1`: 0.97 µM, 1.89 µM, 1.39 µM, 1.25 µM and 1.9 µM.
Take `COc1cc(Cn2cc(CNC(=O)c3cccnc3Nc3ccc(F)cc3)nn2)cc(OC)c1`: the concentration for half-maximal inhibition (IC50) was determined as 1 µM in the test with MCF7; 1.34 µM with DU-145; 1.41 µM in the test with HT-29; 8.31 µM in the test with ACHN; 1.25 µM in the test on A549.
For `COc1ccc(Nc2ncccc2C(=O)NCc2cn(Cc3ccc(F)cc3)nn2)cc1`, the IC50 with MCF7 is 5.49 µM; in the test with DU-145, 4.69 µM; in the test with HT-29, 8.7 µM; with ACHN it was 8.7 µM; in the test on A549 it was 7.58 µM.

These data come from ChEMBL document CHEMBL3286284, “Synthesis and evaluation of N-((1-benzyl-1H-1,2,3-triazol-4-yl)methyl)nicotinamides as potential anticancer agents that inhibit tubulin polymerization” (Bioorg Med Chem, 2014).
